# Test results: ChEMBL document CHEMBL5724801, “EUbOPEN Chemogenomics Library - Multiplex” (2024)
# “And” between values parts separate entries of the source, which are not always exact repeats. Identical values can stand only once.
# Tested on: Fibroblast
# Assay: Multiplex assay against human fibroblast
# Assay type: toxicity, cell-based
# In short: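 Tubulin, mitochondrial-mass and membrane-permeability phenotypes are per cents of healthy-nucleus cells. Cells were gated by CellPathfinder machine learning into Hoechst high-intensity objects or normal cells, normal cells into healthy, pyknosed or fragmented nuclei, and pyknosed cells into mitotic or apoptotic. Before that, live cells stained at seeding with Hoechst33342, BioTracker Green Microtubule Cytoskeleton Dye, MitoTracker Red and Annexin V Alexa Fluor 680 were imaged on a CQ1 microscope at 37°C and 5% CO2 after compound addition.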
# [1] = 12 h, 1 µM, compound concentration 1 uM
# [2] = 12 h, 10 µM, compound concentration 10 uM
# [3] = 24 h, 1 µM, compound concentration 1 uM
# [4] = 24 h, 10 µM, compound concentration 10 uM
# [5] = 48 h, 1 µM, compound concentration 1 uM
# [6] = 48 h, 10 µM, compound concentration 10 uM
compound,measurement,setting,value
O=c1cccc2n1C[C@@H]1CNC[C@H]2C1 [CYTISINICLINE],Population Apoptotic (%),[1],5.66% and 13.33%
same,Population Fragmented Nuclei (%),[1],10.05% and 5.19%
same,Population Healthy Nuclei (%),[1],61.9% and 75.32%
same,Population Hoechst High Intensity Objects (%),[1],0%
same,Population Membrane Permeable-Phenotype (%),[1],4.27% and 5.17%
same,Population Mitochondria Different-Phenotype (%),[1],5.98% and 6.9%
same,Population Mitotic Cells (%),[1],94.34% and 86.67%
same,Population Normal (%),[1],100%
same,Population Pyknosed Nuclei (%),[1],28.04% and 19.48%
same,Population Tubulin-Different-Phenotype (%),[1],11.11% and 12.93%
same,Total Cell Count,[1],189 and 154
same,Population Apoptotic (%),[2],15.38% and 16.67%
same,Population Fragmented Nuclei (%),[2],13.5% and 4.41%
same,Population Healthy Nuclei (%),[2],62.58% and 80.88%
same,Population Hoechst High Intensity Objects (%),[2],0%
same,Population Membrane Permeable-Phenotype (%),[2],11.76% and 2.42%
same,Population Mitochondria Different-Phenotype (%),[2],9.8% and 7.27%
same,Population Mitotic Cells (%),[2],84.62% and 83.33%
same,Population Normal (%),[2],100%
same,Population Pyknosed Nuclei (%),[2],23.93% and 14.71%
same,Population Tubulin-Different-Phenotype (%),[2],20.59% and 20.61%
same,Total Cell Count,[2],163 and 204
same,Population Apoptotic (%),[3],10.81% and 26.67%
same,Population Fragmented Nuclei (%),[3],10.86% and 6.41%
same,Population Healthy Nuclei (%),[3],72.4% and 83.97%
same,Population Hoechst High Intensity Objects (%),[3],0%
same,Population Membrane Permeable-Phenotype (%),[3],3.12% and 3.05%
same,Population Mitochondria Different-Phenotype (%),[3],4.38% and 3.82%
same,Population Mitotic Cells (%),[3],89.19% and 73.33%
same,Population Normal (%),[3],100%
same,Population Pyknosed Nuclei (%),[3],16.74% and 9.62%
same,Population Tubulin-Different-Phenotype (%),[3],13.12% and 12.21%
same,Total Cell Count,[3],221 and 156
same,Population Apoptotic (%),[4],8% and 22.22%
same,Population Fragmented Nuclei (%),[4],9.26% and 6.16%
same,Population Healthy Nuclei (%),[4],75.31% and 85.31%
same,Population Hoechst High Intensity Objects (%),[4],0%
same,Population Membrane Permeable-Phenotype (%),[4],6.56% and 4.44%
same,Population Mitochondria Different-Phenotype (%),[4],5.74% and 5%
same,Population Mitotic Cells (%),[4],92% and 77.78%
same,Population Normal (%),[4],100%
same,Population Pyknosed Nuclei (%),[4],15.43% and 8.53%
same,Population Tubulin-Different-Phenotype (%),[4],20.49% and 23.33%
same,Total Cell Count,[4],162 and 211
same,Population Apoptotic (%),[5],26.67% and 22.22%
same,Population Fragmented Nuclei (%),[5],7.5% and 5.23%
same,Population Healthy Nuclei (%),[5],86.25% and 83.01%
same,Population Hoechst High Intensity Objects (%),[5],0%
same,Population Membrane Permeable-Phenotype (%),[5],0.48% and 1.57%
same,Population Mitotic Cells (%),[5],73.33% and 77.78%
same,Population Normal (%),[5],100%
same,Population Pyknosed Nuclei (%),[5],6.25% and 11.76%
same,Population Tubulin-Different-Phenotype (%),[5],3.38% and 7.09%
same,Total Cell Count,[5],240 and 153
same,Population Apoptotic (%),[6],62.5% and 28.57%
same,Population Fragmented Nuclei (%),[6],8.67% and 8.44%
same,Population Healthy Nuclei (%),[6],87.24% and 85.65%
same,Population Hoechst High Intensity Objects (%),[6],0%
same,Population Membrane Permeable-Phenotype (%),[6],0% and 2.46%
same,Population Mitotic Cells (%),[6],37.5% and 71.43%
same,Population Normal (%),[6],100%
same,Population Pyknosed Nuclei (%),[6],4.08% and 5.91%
same,Population Tubulin-Different-Phenotype (%),[6],8.19% and 18.72%
same,Total Cell Count,[6],196 and 237
